Source: ChEMBL document CHEMBL4616704, “Discovery of an Atropisomeric PI3Kβ Selective Inhibitor through Optimization of the Hinge Binding Motif” (ACS Med Chem Lett, 2020)
Where “and” joins values, the source holds several entries; their conditions need not be identical. Equal entries are not always repeated.

How the values were obtained:
[1] = target: PI3-kinase p110-delta/p85-alpha (Homo sapiens, UniProt O00329); assay: Inhibition of human p110delta catalytic subunit/p85alpha using PIP2 as substrate after 30 mins in presence of ATP at 2xKm concentration by TR-FRET assay; assay type: protein-complex assay
Summary of the method: (§1)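 Class I PI3K isoforms assayed in vitro for kinase inhibition with ATP at 2Km steady-state concentration; IC50 values averaged over at least 2 determinations.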

[2] = target: Phosphatidylinositol 4,5-bisphosphate 3-kinase catalytic subunit gamma isoform (Homo sapiens, UniProt P48736); assay: Inhibition of human full length p110gamma using PIP2 as substrate after 30 mins in presence of ATP at 2xKm concentration by TR-FRET assay
[3] = target: PI3-kinase p110-alpha/p85-alpha (Homo sapiens, UniProt P42336); assay: Inhibition of human full length p110alpha/p85alpha using PIP2 as substrate after 30 mins in presence of ATP at 2xKm concentration by TR-FRET assay; assay type: protein-complex assay; summary of the method: as §1
[4] = target: T1, Phosphatidylinositol 4,5-bisphosphate 3-kinase catalytic subunit beta isoform (Homo sapiens, UniProt P42338); assay: Inhibition of PI3Kbeta in PTEN-deficient human MDA-MB-415 cells assessed as reduction in AKT phosphorylation at Ser473 residue after 2 hrs by mesoscale assay; assay type: cell-based
Summary of the method: (§2)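 Cellular readout: pAKT1 Ser473 normalized to total AKT1, expressed as units pAKT1 Ser473 per nanogram total AKT1; cells treated under serum-free conditions.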

[5] = Dissociation constant, acidic pKa of compound; assay type: physicochemical
[6] = target: Cytochrome P450 3A4 (Homo sapiens, UniProt P08684); assay: Inhibition of human CYP3A4; assay type: ADME
[7] = target: T1, Phosphatidylinositol 4,5-bisphosphate 3-kinase catalytic subunit beta isoform; assay: Inhibition of PI3Kbeta in PTEN-deficient human ZR-75-1 cells assessed as reduction in AKT phosphorylation at Ser473 residue after 2 hrs by mesoscale assay; assay type: cell-based; summary of the method: as §2
[8] = target: CYP450 (Homo sapiens, UniProt P04798+P05177+P05181+P08684+P10632+P10635+P11509+P11712+P13584+P20813+P20815+P20853+P24462+P24903+P33260+P33261+P51589+P78329+P98187+Q02928+Q08477+Q16678+Q16696+Q5TCH4+Q6VVX0+Q7Z449+Q8TAV3+Q96SQ9+Q9HB55); assay: Inhibition of human CYP450; assay type: ADME, protein assay
Summary of the method: (§3)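 Binding-assay format used to measure inhibition of major human CYP450 enzymes and hERG.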

[9] = Protein binding in Sprague-Dawley rat plasma at 1 mg/kg administered as iv infusion for 30 mins and measured after 24 hrs by ESI-LC/MS/MS analysis; assay type: ADME, organism-based; details: read-out: PPB (converted)
[10] = Apparent permeability across basolateral to apical side in human Caco2 cells at 10 uM after 1 to 2 hrs by LC/MS/MS analysis; assay type: ADME, cell-based; details: Caco-2
[11] = target: T1, Phosphatidylinositol 4,5-bisphosphate 3-kinase catalytic subunit beta isoform; assay: Inhibition of PI3Kbeta in PTEN-deficient human PC3 cells assessed as reduction in AKT phosphorylation at Ser473 residue after 2 hrs by mesoscale assay; assay type: cell-based, PC-3; summary of the method: as §2
[12] = target: T1, Phosphatidylinositol 4,5-bisphosphate 3-kinase catalytic subunit beta isoform; assay: Inhibition of PI3Kbeta in PTEN-deficient human LNCAP cells assessed as reduction in AKT phosphorylation at Ser473 residue after 2 hrs by mesoscale assay; assay type: cell-based; summary of the method: as §2
[13] = Genotoxicity in Salmonella typhimurium by Ames test; assay type: toxicity; details: salmonella enterica subsp. enterica serovar typhimurium
[14] = Oral bioavailability in Sprague-Dawley rat at 5 mg/kg dosed via gavage after 24 hrs by ESI-LC/MS/MS analysis; assay type: ADME, organism-based; details: in vivo
[15] = Volume of distribution at steady state in rhesus monkey at 1 mg/kg administered as iv infusion for 30 mins and measured after 24 hrs by ESI-LC/MS/MS analysis; assay type: ADME, organism-based, Macaca mulatta; details: in vivo, read-out: Vdss
[16] = Protein binding in Beagle dog plasma at 1 mg/kg administered as iv infusion for 30 mins and measured after 24 hrs by ESI-LC/MS/MS analysis; assay type: ADME, organism-based, Canis lupus familiaris; details: read-out: PPB (converted)
[17] = Clearance in cynomolgus monkey at 1 mg/kg administered as iv infusion for 30 mins and measured after 24 hrs by ESI-LC/MS/MS analysis; assay type: ADME, organism-based, Macaca fascicularis; details: in vivo
[18] = Volume of distribution at steady state in cynomolgus monkey at 1 mg/kg administered as iv infusion for 30 mins and measured after 24 hrs by ESI-LC/MS/MS analysis; assay type: ADME, organism-based, Macaca fascicularis; details: in vivo, read-out: Vdss
[19] = Protein binding in rhesus monkey plasma at 1 mg/kg administered as iv infusion for 30 mins and measured after 24 hrs by ESI-LC/MS/MS analysis; assay type: ADME, organism-based, Macaca mulatta; details: read-out: PPB (converted)
[20] = Oral bioavailability in cynomolgus monkey at 5 mg/kg dosed via gavage after 24 hrs by ESI-LC/MS/MS analysis; assay type: ADME, organism-based, Macaca fascicularis; details: in vivo
[21] = target: Voltage-gated inwardly rectifying potassium channel KCNH2 (Homo sapiens, UniProt Q12809); assay: Inhibition of human ERG; summary of the method: as §3
[22] = Protein binding in cynomolgus monkey plasma at 1 mg/kg administered as iv infusion for 30 mins and measured after 24 hrs by ESI-LC/MS/MS analysis; assay type: ADME, organism-based, Macaca fascicularis; details: read-out: PPB (converted)
[23] = target: T1, Phosphatidylinositol 4,5-bisphosphate 3-kinase catalytic subunit beta isoform; assay: Inhibition of PI3Kbeta in PTEN-deficient human LNCaP C4-2 cells assessed as reduction in AKT phosphorylation at Ser473 residue after 2 hrs by mesoscale assay; assay type: cell-based; summary of the method: as §2
[24] = Clearance in human hepatocytes at 1 uM measured up to 250 mins by UHPLC-HRMS analysis; assay type: ADME, cell-based, Hepatocyte; details: 250 min, 1 µM
[25] = target: PI3K p110 beta/p85 alpha (Homo sapiens, UniProt P42338); assay: Inhibition of recombinant human full-length N-terminal His6-tagged p110beta/human recombinant full-length untagged p85alpha expressed in baculovirus infected Sf21 insect cells using PIP2 as substrate after 30 mins in presence of ATP at 2xKm concentration by TR-FRET assay; summary of the method: as §1
[26] = Apparent permeability across apical to basolateral side in human Caco2 cells at 10 uM after 1 to 2 hrs by LC/MS/MS analysis; assay type: ADME, cell-based; details: Caco-2

Chain of Cytochrome P450 3A4 (P08684 whole entry, canonical isoform): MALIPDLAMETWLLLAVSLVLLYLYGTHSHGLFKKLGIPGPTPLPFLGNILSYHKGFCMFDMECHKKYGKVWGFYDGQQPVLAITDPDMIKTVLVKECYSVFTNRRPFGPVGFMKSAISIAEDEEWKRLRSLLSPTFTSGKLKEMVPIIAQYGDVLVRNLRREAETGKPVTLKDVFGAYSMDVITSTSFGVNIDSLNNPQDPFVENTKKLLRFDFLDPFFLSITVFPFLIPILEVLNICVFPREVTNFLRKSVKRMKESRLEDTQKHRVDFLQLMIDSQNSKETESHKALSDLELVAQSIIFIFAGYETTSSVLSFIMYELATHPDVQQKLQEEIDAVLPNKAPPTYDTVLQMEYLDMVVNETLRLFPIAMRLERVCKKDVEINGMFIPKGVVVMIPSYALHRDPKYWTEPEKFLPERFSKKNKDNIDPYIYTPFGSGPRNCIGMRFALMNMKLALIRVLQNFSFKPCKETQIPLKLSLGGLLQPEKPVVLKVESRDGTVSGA
Chain of Phosphatidylinositol 4,5-bisphosphate 3-kinase catalytic subunit gamma isoform (P48736 whole entry, canonical isoform): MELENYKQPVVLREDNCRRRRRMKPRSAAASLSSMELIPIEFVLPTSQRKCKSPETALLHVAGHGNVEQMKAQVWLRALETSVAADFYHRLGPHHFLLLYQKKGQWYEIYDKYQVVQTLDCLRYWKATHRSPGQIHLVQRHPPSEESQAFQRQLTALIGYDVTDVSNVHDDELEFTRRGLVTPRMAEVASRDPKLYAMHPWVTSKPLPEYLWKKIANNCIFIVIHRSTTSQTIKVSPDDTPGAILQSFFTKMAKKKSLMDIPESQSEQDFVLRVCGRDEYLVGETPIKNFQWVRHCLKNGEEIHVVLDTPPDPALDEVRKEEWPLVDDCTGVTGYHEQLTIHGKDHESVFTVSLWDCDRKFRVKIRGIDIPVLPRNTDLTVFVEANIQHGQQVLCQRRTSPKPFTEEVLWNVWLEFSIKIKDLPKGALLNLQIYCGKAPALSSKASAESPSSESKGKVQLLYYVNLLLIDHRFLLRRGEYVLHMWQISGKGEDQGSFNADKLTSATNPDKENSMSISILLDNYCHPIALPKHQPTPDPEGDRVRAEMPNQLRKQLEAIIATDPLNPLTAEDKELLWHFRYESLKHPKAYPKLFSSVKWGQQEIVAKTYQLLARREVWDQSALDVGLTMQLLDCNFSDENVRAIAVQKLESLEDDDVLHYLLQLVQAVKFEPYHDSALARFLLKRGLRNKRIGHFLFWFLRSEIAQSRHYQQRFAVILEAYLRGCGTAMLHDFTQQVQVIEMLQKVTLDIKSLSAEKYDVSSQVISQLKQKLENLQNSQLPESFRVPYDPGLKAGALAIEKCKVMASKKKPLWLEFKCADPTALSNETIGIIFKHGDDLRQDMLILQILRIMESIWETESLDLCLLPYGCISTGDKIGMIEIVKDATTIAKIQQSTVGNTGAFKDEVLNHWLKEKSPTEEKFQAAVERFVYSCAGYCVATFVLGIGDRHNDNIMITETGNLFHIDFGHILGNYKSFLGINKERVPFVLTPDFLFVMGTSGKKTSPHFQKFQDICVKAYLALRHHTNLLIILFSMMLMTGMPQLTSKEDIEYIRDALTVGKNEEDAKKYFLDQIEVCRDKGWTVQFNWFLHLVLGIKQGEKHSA
T1 sequence (P42338 whole entry, canonical isoform): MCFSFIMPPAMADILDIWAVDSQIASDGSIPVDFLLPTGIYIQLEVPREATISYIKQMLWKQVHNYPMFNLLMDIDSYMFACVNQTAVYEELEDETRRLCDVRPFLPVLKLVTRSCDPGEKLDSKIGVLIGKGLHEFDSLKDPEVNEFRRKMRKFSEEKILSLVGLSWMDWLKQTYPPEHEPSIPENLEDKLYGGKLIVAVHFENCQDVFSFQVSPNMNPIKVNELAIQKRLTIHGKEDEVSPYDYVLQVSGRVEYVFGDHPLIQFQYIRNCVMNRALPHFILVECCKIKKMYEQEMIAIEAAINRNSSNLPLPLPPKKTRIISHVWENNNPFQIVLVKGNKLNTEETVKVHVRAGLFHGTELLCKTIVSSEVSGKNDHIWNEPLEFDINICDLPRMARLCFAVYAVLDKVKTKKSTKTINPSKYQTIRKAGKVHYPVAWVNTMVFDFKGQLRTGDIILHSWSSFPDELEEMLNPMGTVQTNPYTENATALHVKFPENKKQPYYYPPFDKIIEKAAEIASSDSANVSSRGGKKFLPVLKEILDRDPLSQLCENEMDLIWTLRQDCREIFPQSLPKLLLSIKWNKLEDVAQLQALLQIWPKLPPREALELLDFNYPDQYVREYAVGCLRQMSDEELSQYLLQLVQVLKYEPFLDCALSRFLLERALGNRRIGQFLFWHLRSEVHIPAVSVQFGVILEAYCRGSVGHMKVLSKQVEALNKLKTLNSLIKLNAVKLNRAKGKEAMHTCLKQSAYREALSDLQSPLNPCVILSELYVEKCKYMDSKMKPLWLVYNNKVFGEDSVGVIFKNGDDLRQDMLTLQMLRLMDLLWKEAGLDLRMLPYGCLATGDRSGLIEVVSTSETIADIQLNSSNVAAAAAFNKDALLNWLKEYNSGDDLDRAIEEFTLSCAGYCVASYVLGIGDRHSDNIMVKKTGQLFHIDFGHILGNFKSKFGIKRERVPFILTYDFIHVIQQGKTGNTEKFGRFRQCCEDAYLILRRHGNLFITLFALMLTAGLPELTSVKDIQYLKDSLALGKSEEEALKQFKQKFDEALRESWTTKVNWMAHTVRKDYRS
Chain of PI3-kinase p110-alpha/p85-alpha (P27986 whole entry, canonical isoform): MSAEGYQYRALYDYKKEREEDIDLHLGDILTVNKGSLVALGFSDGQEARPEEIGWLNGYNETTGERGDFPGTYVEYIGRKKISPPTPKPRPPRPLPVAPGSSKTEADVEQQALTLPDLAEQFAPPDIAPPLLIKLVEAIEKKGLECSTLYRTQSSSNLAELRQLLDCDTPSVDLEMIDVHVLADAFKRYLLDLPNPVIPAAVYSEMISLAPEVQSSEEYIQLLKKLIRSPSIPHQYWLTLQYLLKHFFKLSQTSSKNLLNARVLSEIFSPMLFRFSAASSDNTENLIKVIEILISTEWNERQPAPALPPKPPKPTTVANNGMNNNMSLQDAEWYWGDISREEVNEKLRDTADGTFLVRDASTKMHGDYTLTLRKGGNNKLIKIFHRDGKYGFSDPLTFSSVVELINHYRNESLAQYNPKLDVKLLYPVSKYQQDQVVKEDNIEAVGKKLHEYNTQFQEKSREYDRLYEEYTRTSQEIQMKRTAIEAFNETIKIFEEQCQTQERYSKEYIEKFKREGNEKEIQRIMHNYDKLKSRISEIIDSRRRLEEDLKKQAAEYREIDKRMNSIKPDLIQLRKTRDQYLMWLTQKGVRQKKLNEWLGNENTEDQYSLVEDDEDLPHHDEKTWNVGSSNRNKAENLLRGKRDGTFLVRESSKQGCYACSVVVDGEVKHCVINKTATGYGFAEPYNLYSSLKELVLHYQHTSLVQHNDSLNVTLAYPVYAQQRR
Chain of PI3-kinase p110-alpha/p85-alpha (P42336 whole entry, canonical isoform): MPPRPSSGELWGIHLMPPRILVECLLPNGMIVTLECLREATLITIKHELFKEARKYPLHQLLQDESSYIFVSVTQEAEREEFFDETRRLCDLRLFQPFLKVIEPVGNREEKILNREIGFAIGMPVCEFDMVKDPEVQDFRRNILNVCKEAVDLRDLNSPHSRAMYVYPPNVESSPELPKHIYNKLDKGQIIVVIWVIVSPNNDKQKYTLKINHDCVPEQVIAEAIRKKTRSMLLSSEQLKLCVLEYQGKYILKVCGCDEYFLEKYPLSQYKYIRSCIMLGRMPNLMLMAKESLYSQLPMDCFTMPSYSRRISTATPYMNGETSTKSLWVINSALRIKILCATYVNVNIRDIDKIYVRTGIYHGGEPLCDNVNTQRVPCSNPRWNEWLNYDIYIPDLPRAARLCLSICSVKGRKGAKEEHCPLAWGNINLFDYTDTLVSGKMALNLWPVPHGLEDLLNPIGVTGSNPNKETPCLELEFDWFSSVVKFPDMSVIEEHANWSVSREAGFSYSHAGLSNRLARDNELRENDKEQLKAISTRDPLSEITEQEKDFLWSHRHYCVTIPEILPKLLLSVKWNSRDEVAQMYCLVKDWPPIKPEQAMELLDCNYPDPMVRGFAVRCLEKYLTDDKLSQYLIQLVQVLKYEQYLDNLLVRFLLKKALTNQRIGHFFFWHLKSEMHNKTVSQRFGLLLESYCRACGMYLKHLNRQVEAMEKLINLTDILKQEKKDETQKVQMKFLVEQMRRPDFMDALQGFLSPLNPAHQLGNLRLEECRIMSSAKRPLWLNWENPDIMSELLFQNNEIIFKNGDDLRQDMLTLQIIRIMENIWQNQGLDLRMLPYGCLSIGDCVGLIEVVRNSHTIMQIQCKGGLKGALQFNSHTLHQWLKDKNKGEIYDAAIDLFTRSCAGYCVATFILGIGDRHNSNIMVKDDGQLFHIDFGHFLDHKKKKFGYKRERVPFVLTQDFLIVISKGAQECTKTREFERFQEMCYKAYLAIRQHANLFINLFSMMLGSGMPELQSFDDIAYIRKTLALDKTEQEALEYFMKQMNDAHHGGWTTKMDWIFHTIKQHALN
Chain of PI3K p110 beta/p85 alpha (P27986 whole entry): as the sequence (P27986 whole entry, canonical isoform) above
Chain of PI3K p110 beta/p85 alpha (P42338 whole entry): as the sequence (P42338 whole entry, canonical isoform) above

Structure (SMILES) | IC50 [1] | IC50 [2] [nM] | IC50 [3] [nM] | other results
Cc1cc(C(C)Nc2ccccc2)c2nc(N3CCOCC3)cc(=O)n2c1 (stereo unspecified) | 500 nM | > 10000 | 7600 | –
CNc1nccc(-c2cc(-c3nnc[nH]3)c3nc(C)n(-c4ccnc5c(F)ccc(F)c45)c3c2)c1F | > 10000 nM | > 10000 | > 10000 | –
Cc1nc2c(-c3nnc[nH]3)cc(-c3ccnc(N)c3F)cc2n1-c1ccnc2c(F)ccc(F)c12 | – | – | – | EC50 [4]: 12 nM; pKa [5]: 4.8; IC50 [6]: > 25000 nM; EC50 [7]: 6 nM; IC50 [8]: > 25000 nM; fraction unbound at 24 h [9]: 0.19; Papp B→A at 10 µM [10]: 31 ×10⁻⁶ cm/s; EC50 [11]: 9 nM; EC50 [12]: 53 nM; Activity [13]: Non-Toxic; bioavailability [14]: 60%; Vd [15]: 0.6 L/kg; fraction unbound at 24 h [16]: 0.08; clearance [17]: 2.17 mL/min/kg; Vd [18]: 0.5 L/kg; fraction unbound at 24 h [19]: 0.07; bioavailability [20]: 64%; IC50 [21]: > 25000 nM; fraction unbound at 24 h [22]: 0.06; EC50 [23]: 15 nM
Cc1nc2c(-c3nnc[nH]3)cc(-c3ccncc3)cc2n1-c1ccnc2c(F)ccc(F)c12 | – | > 10000 | – | pKa [5]: 5.3; IC50 [6]: 1000 nM; CLH [24]: 4 mL/min/kg and 10.2 mL/min/kg
Cc1c(-c2cc(-c3nnc[nH]3)c3nc(C)n(-c4ccnc5c(F)ccc(F)c45)c3c2)ccnc1N | > 10000 nM | > 10000 | > 10000 | IC50 [25]: 2860 nM
Cc1nc2c(-c3nnc[nH]3)cc(-c3cc(N)ncc3F)cc2n1-c1ccnc2c(F)ccc(F)c12 | 302 nM | > 10000 | 1500 | –
Cc1nc2c(-c3nnc[nH]3)cc(-c3ccnc(N)c3)cc2n1-c1ccnc2c(F)ccc(F)c12 | – | > 10000 | – | pKa [5]: 6.1; IC50 [6]: > 25000 nM; Papp B→A at 10 µM [10]: 18 ×10⁻⁶ cm/s; Papp A→B at 10 µM [26]: 1.7 ×10⁻⁶ cm/s
Cc1cc(-c2cc(-c3nnc[nH]3)c3nc(C)n(-c4ccnc5c(F)ccc(F)c45)c3c2)ncn1 | 1140 nM | > 10000 | 1270 | –
Cc1nc2c(-c3nnc[nH]3)cc(-c3c(F)cnc(N)c3F)cc2n1-c1ccnc2c(F)ccc(F)c12 | 1660 nM | > 10000 | 2520 | –
Cc1cc(-c2cc(-c3nnc[nH]3)c3nc(C)n(-c4ccnc5c(F)ccc(F)c45)c3c2)ccn1 | 300 nM and 122 nM and 1110 nM | > 10000 | – | pKa [5]: 5.9; IC50 [6]: 19000 nM
Cc1cc(-c2cc(-c3nnc[nH]3)c3nc(C)n(-c4ccnc5c(F)ccc(F)c45)c3c2)cc(N)n1 | 2590 nM | > 10000 | 6840 | –
Cc1nc2c(-c3nnc[nH]3)cc(-c3ccnc(N)c3Cl)cc2n1-c1ccnc2c(F)ccc(F)c12 | 297 nM | > 10000 | 890 | –

Further molecules by falling IC50 [2], results first:

IC50 [1] | IC50 [2] [nM] | IC50 [3] [nM] | Structure (SMILES) | other results
402 nM | 9420 | 680 | Cc1nc2c(-c3nnc[nH]3)cc(-c3ccnc(C(F)F)c3)cc2n1-c1ccnc2c(F)ccc(F)c12 | –
52 nM | 6270 | 75 | Cc1nc2c(-c3nnc[nH]3)cc(-c3ccnc(Cl)c3)cc2n1-c1ccnc2c(F)ccc(F)c12 | –
36 nM | 6000 | 450 | C[C@@H](Nc1cc(F)cc(F)c1)c1cc(C(=O)N(C)C)cc2c(=O)cc(N3CCOCC3)oc12 [AZD-8186] | –
100 nM | 5300 | 350 | Clc1cccc2c(-n3cnc4c(-c5ncn[nH]5)cc(-c5ccncc5)cc43)ccnc12 | –
35 nM | 2720 | 55 | Cc1nccc(-c2cc(-c3nnc[nH]3)c3nc(C)n(-c4ccnc5c(F)ccc(F)c45)c3c2)n1 | –
12 nM | 350 | 60 | Clc1cccc2c(-n3cnc4c(-c5nnc[nH]5)cc(N5CCOCC5)cc43)ccnc12 | –
